ChEMBL document CHEMBL5058577, “EUbOPEN Chemogenomics Library 2 (Multiplex)” (2022)

Test system: U2OS
Test: Multiplex assay against U2OS
Type: toxicity, cell-based
Details: human
How it was run: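 Phenotypes for tubulin, mitochondrial mass and membrane permeability are expressed as per cents of healthy-nucleus cells. Cells were stained live at seeding with Hoechst33342, BioTracker Green Microtubule Cytoskeleton Dye, MitoTracker Red and Annexin V Alexa Fluor 680, then imaged after compound addition on a CQ1 microscope at 37°C and 5% CO2. Machine-learning gating in CellPathfinder separated Hoechst high-intensity objects from normal cells, divided normal cells by nuclear state (healthy, pyknosed, fragmented) and divided pyknosed cells into mitotic or apoptotic.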

[1] = 12 h, 1 µM, compound concentration 1 uM, replicate 1
[2] = 12 h, 1 µM, compound concentration 1 uM, replicate 2
[3] = 12 h, 10 µM, compound concentration 10 uM, replicate 1
[4] = 12 h, 10 µM, compound concentration 10 uM, replicate 2
[5] = 24 h, 1 µM, compound concentration 1 uM, replicate 1
[6] = 24 h, 1 µM, compound concentration 1 uM, replicate 2
[7] = 24 h, 10 µM, compound concentration 10 uM, replicate 1
[8] = 24 h, 10 µM, compound concentration 10 uM, replicate 2
[9] = 48 h, 1 µM, compound concentration 1 uM, replicate 1
[10] = 48 h, 1 µM, compound concentration 1 uM, replicate 2
[11] = 48 h, 10 µM, compound concentration 10 uM, replicate 1
[12] = 48 h, 10 µM, compound concentration 10 uM, replicate 2

Cc1ccc(F)cc1C(=O)Nc1ccc(C(=O)N2Cc3cccn3Cc3ccccc32)c(Cl)c1 [LIXIVAPTAN]
Population Apoptotic (%) [1]: 69%
Population Fragmented Nuclei (%) [1]: 32%
Population Healthy Nuclei (%) [1]: 55%
Population Hoechst High Intensity Objects (%) [1]: 3%
Population Membrane Permeable-Phenotype (%) [1]: 9%
Population Mitochondria Different-Phenotype (%) [1]: 9%
Population Mitotic Cells (%) [1]: 30%
Population Normal (%) [1]: 96%
Population Pyknosed Nuclei (%) [1]: 11%
Population Tubulin-Different-Phenotype (%) [1]: 7%
Total Cell Count [1]: 230
Population Apoptotic (%) [2]: 84%
Population Fragmented Nuclei (%) [2]: 8%
Population Healthy Nuclei (%) [2]: 82%
Population Membrane Permeable-Phenotype (%) [2]: 14%
Population Mitochondria Different-Phenotype (%) [2]: 10%
Population Mitotic Cells (%) [2]: 15%
Population Pyknosed Nuclei (%) [2]: 8%
Population Tubulin-Different-Phenotype (%) [2]: 11%
Total Cell Count [2]: 150
Population Apoptotic (%) [3]: 59%
Population Fragmented Nuclei (%) [3]: 34%
Population Healthy Nuclei (%) [3]: 49%
Population Hoechst High Intensity Objects (%) [3]: 5%
Population Membrane Permeable-Phenotype (%) [3]: 79%
Population Mitochondria Different-Phenotype (%) [3]: 42%
Population Mitotic Cells (%) [3]: 40%
Population Normal (%) [3]: 94%
Population Pyknosed Nuclei (%) [3]: 16%
Population Tubulin-Different-Phenotype (%) [3]: 85%
Total Cell Count [3]: 203
Population Apoptotic (%) [4]: 47%
Population Fragmented Nuclei (%) [4]: 13%
Population Healthy Nuclei (%) [4]: 69%
Population Membrane Permeable-Phenotype (%) [4]: 63%
Population Mitochondria Different-Phenotype (%) [4]: 55%
Population Mitotic Cells (%) [4]: 52%
Population Tubulin-Different-Phenotype (%) [4]: 77%
Total Cell Count [4]: 119
Population Apoptotic (%) [5]: 86%
Population Fragmented Nuclei (%) [5]: 26%
Population Healthy Nuclei (%) [5]: 64%
Population Hoechst High Intensity Objects (%) [5]: 1%
Population Membrane Permeable-Phenotype (%) [5]: 9%
Population Mitochondria Different-Phenotype (%) [5]: 9%
Population Mitotic Cells (%) [5]: 13%
Population Normal (%) [5]: 98%
Population Pyknosed Nuclei (%) [5]: 8%
Population Tubulin-Different-Phenotype (%) [5]: 4%
Total Cell Count [5]: 257
Population Apoptotic (%) [6]: 57%
Population Fragmented Nuclei (%) [6]: 14%
Population Healthy Nuclei (%) [6]: 81%
Population Hoechst High Intensity Objects (%) [6]: 4%
Population Membrane Permeable-Phenotype (%) [6]: 11%
Population Mitochondria Different-Phenotype (%) [6]: 13%
Population Mitotic Cells (%) [6]: 42%
Population Normal (%) [6]: 95%
Population Pyknosed Nuclei (%) [6]: 4%
Population Tubulin-Different-Phenotype (%) [6]: 7%
Total Cell Count [6]: 171
Population Apoptotic (%) [7]: 59%
Population Fragmented Nuclei (%) [7]: 30%
Population Healthy Nuclei (%) [7]: 50%
Population Hoechst High Intensity Objects (%) [7]: 4%
Population Membrane Permeable-Phenotype (%) [7]: 65%
Population Mitochondria Different-Phenotype (%) [7]: 63%
Population Mitotic Cells (%) [7]: 40%
Population Normal (%) [7]: 95%
Population Pyknosed Nuclei (%) [7]: 18%
Population Tubulin-Different-Phenotype (%) [7]: 75%
Total Cell Count [7]: 207
Population Apoptotic (%) [8]: 66%
Population Fragmented Nuclei (%) [8]: 14%
Population Healthy Nuclei (%) [8]: 67%
Population Membrane Permeable-Phenotype (%) [8]: 54%
Population Mitochondria Different-Phenotype (%) [8]: 67%
Population Mitotic Cells (%) [8]: 33%
Population Tubulin-Different-Phenotype (%) [8]: 66%
Total Cell Count [8]: 119
Population Apoptotic (%) [9]: 87%
Population Fragmented Nuclei (%) [9]: 24%
Population Healthy Nuclei (%) [9]: 64%
Population Hoechst High Intensity Objects (%) [9]: 1%
Population Membrane Permeable-Phenotype (%) [9]: 9%
Population Mitochondria Different-Phenotype (%) [9]: 6%
Population Mitotic Cells (%) [9]: 12%
Population Normal (%) [9]: 98%
Population Pyknosed Nuclei (%) [9]: 11%
Population Tubulin-Different-Phenotype (%) [9]: 5%
Total Cell Count [9]: 378
Population Apoptotic (%) [10]: 95%
Population Fragmented Nuclei (%) [10]: 10%
Population Healthy Nuclei (%) [10]: 79%
Population Hoechst High Intensity Objects (%) [10]: 3%
Population Membrane Permeable-Phenotype (%) [10]: 13%
Population Mitochondria Different-Phenotype (%) [10]: 11%
Population Mitotic Cells (%) [10]: 5%
Population Normal (%) [10]: 96%
Population Pyknosed Nuclei (%) [10]: 10%
Total Cell Count [10]: 206
Population Apoptotic (%) [11]: 75%
Population Fragmented Nuclei (%) [11]: 32%
Population Healthy Nuclei (%) [11]: 37%
Population Hoechst High Intensity Objects (%) [11]: 5%
Population Membrane Permeable-Phenotype (%) [11]: 49%
Population Mitochondria Different-Phenotype (%) [11]: 40%
Population Mitotic Cells (%) [11]: 25%
Population Normal (%) [11]: 94%
Population Pyknosed Nuclei (%) [11]: 29%
Population Tubulin-Different-Phenotype (%) [11]: 44%
Total Cell Count [11]: 232
Population Apoptotic (%) [12]: 92%
Population Fragmented Nuclei (%) [12]: 18%
Population Healthy Nuclei (%) [12]: 58%
Population Hoechst High Intensity Objects (%) [12]: 12%
Population Membrane Permeable-Phenotype (%) [12]: 60%
Population Mitochondria Different-Phenotype (%) [12]: 52%
Population Mitotic Cells (%) [12]: 7%
Population Normal (%) [12]: 87%
Population Pyknosed Nuclei (%) [12]: 23%
Population Tubulin-Different-Phenotype (%) [12]: 57%
Total Cell Count [12]: 137
